# Data taken from article PMC2874112 (Bioconjugate chemistry, 2010).
# Columns and labels:
# [1] = molecular target: T1, ER alpha levels in MCF7 cells (Homo sapiens, UniProt P03372); test: Receptor stability study; assay type: cell-based; conditions: 24 hours, 10 nM estradiol, 100 nM fulvestrant, 10 μM OHT-6C-BODIPY
# T1 sequence (P03372 1-595): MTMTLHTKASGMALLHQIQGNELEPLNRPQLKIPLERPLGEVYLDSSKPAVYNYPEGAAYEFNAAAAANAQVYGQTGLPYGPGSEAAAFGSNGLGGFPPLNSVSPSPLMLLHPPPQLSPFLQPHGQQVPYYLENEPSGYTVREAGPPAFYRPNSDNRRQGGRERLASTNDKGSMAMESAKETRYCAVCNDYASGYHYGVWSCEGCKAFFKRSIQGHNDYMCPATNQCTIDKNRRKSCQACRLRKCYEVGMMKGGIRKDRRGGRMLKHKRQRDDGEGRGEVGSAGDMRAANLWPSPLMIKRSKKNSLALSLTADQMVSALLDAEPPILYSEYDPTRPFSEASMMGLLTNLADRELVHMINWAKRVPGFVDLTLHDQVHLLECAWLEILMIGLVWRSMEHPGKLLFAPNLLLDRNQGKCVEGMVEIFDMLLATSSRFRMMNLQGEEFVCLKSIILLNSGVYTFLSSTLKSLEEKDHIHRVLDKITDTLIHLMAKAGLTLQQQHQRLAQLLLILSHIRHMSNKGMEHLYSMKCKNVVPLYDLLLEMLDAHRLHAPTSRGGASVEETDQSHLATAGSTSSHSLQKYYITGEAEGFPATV
# MCF-7 cells = test: Proliferation study; assay type: cell-based; conditions: tamoxifen-sensitive MCF7 cells, 1 nM estradiol, 7 days, MTT
# Summary of the method: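 MCF-7 cells were maintained in phenol red free DMEM F-12 HAM with glutamine, penicillin/streptomycin and 10% FBS at 37 °C under 5% CO2. […] Cell number was read by MTT. Two experiments were run, each in triplicate.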
Effect on cellular ER alpha levels [1],SMILES,Effect on estradiol-induced growth (MCF-7 cells)
marked receptor downregulation,C[C@]12CC[C@@H]3c4ccc(O)cc4C[C@@H](CCCCCCCCC[S+]([O-])CCCC(F)(F)C(F)(F)F)[C@H]3[C@@H]1CC[C@@H]2O (some centres unmarked) [fulvestrant],
,"CC/C(=C(\c1ccc(O)cc1)c1ccc(OCCN(C)C)cc1)c1ccccc1 [OHT, 4-hydroxytamoxifen]",able to block estradiol-induced growth
